The source of these data is ChEMBL document CHEMBL1134289, “5-(Tryptophyl)amino-1,3-dioxoperhydropyrido[1,2-c]pyrimidine-based potent and selective CCK(1) receptor antagonists: structure-activity relationship studies on the central 1,3-dioxoperhydropyrido[1,2-c]pyrimidine scaffold” (J Med Chem, 2001).

For assay [1], the species on record is Rattus norvegicus. Description: Inhibition of amylase release stimulated by CCK-8 (0.1 nM) in dispersed rat pancreatic acini. Type of assay: functional. In outline:
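Acini prepared by collagenase digestion (two 6-min incubations, 37 °C) in HEPES buffer pH 7.4, then suspended in buffer with theophylline, SBTI and BSA. Incubated 30 min at 37 °C under O2 with shaking, CCK-8 0.1 nM plus increasing compound levels. Released amylase taken as percent of acinar content; inhibition computed relative to vehicle and CCK-8 alone. Three to six experiments, in duplicate.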

The target of assay [2] is T1, Cholecystokinin receptor type A (Rattus norvegicus, UniProt P30551).
T1 sequence (P30551 whole entry): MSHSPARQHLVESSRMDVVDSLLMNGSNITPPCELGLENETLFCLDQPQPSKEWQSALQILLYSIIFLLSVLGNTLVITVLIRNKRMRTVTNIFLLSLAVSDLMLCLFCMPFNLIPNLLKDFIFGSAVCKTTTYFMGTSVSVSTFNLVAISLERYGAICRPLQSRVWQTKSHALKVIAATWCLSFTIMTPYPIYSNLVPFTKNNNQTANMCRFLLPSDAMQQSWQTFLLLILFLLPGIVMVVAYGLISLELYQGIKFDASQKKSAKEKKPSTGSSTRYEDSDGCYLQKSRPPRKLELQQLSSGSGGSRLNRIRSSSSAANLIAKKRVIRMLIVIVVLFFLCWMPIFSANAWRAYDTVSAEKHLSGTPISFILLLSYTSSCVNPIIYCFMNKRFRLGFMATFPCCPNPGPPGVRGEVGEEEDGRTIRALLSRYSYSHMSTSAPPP
Description: Inhibition of [3H]pCCK-8 binding to cholecystokinin type A receptor of rat pancreas. In a few lines: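 Rat pancreas homogenized in Pipes-HCl pH 6.5 with 30 mM MgCl2, centrifuged twice at 50000g, 4 °C. Membranes (0.2 mg protein/tube) incubated with 0.5 nM [3H]pCCK-8 plus bacitracin and SBTI (0.2 mg/mL each), 120 min, 25 °C. Seven test concentrations in triplicate; mean of at least three experiments.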

Assay [3] has as its target T2, Gastrin/cholecystokinin type B receptor (Rattus norvegicus, UniProt P30553).
T2 sequence (P30553 whole entry): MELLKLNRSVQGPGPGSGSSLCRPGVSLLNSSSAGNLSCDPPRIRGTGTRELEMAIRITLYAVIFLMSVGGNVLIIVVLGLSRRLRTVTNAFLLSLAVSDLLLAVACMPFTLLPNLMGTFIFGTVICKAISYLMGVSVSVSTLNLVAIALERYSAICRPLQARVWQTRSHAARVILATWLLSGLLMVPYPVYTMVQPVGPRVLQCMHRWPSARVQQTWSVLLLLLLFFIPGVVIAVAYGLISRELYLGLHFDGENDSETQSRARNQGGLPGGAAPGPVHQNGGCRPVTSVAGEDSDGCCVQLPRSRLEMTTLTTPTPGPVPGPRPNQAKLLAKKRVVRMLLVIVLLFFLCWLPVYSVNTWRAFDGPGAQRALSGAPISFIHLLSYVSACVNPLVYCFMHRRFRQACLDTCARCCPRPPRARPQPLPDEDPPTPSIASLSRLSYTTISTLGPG
Kind of assay: Inhibition of [3H]pCCK-8 binding to cholecystokinin type B receptor of rat cerebral cortex. It counts as tissue-based.

Assay [4] deals with T2, Gastrin/cholecystokinin type B receptor. Description: Inhibition of [3H]pCCK-8 specific binding to cholecystokinin type B receptor in rat cerebral cortex. It counts as tissue-based. In outline:
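Rat cerebral cortex homogenized in 50 mM Tris-HCl pH 7.4 with 5 mM MgCl2, centrifuged twice at 100000g, 4 °C. Membranes (0.45 mg protein/tube) incubated with 1 nM [3H]pCCK-8 and bacitracin 0.2 mg/mL, 60 min, 25 °C. Nonspecific binding defined by 1 µM CCK-8. Seven test concentrations in triplicate; at least three experiments.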

A value given as a limit tells only on which side of the number the result lay.

`CC(C)(C)OC(=O)N[C@@H](Cc1c[nH]c2ccccc12)C(=O)N[C@H]1CCCN2C(=O)N(Cc3ccccc3)C(=O)C[C@H]12`: 77 nM corresponded to half-maximal inhibition in assay [1] (IC50).

For the compound `CC(C)(C)OC(=O)N[C@@H](Cc1c[nH]c2ccccc12)C(=O)N[C@H]1CCCN2CN(Cc3ccccc3)C(=O)C[C@H]12`, the IC50 is more than 1000 nM in assay [2] and more than 10000 nM in assay [3].

Regarding `CC(C)(C)OC(=O)N[C@@H](Cc1c[nH]c2ccccc12)C(=O)N[C@@H]1CCCN2C(=O)N(Cc3ccccc3)C(=O)C[C@@H]12` [IQM-95333], the IC50 was more than 10000 nM in assay [4] and 0.64 nM in assay [1].

In the case of `CC(C)(C)OC(=O)N[C@@H](Cc1c[nH]c2ccccc12)C(=O)N[C@H]1CCCN2C(=S)N(Cc3ccccc3)C(=S)C[C@H]12`, the IC50 was 900 nM in assay [2] and more than 10000 nM in assay [3].

Regarding `CC(C)(C)OC(=O)N[C@@H](Cc1c[nH]c2ccccc12)C(=O)N[C@@H]1CCCN2C(=S)N(Cc3ccccc3)C(=S)C[C@@H]12`, the IC50 in assay [2] is 1.34 nM; in assay [1], 62 nM; in assay [3], more than 10000 nM.

As to `CC(C)(C)OC(=O)N[C@@H](Cc1c[nH]c2ccccc12)C(=O)N[C@@H]1CCCN2CN(Cc3ccccc3)C(=O)C[C@@H]12`, the IC50 in assay [2] is more than 1000 nM; in assay [3], more than 10000 nM.

With `CO[C@@H]1C[C@H]2[C@H](NC(=O)[C@H](Cc3c[nH]c4ccccc34)NC(=O)OC(C)(C)C)CCCN2C(=O)N1Cc1ccccc1`, the IC50 in assay [2] was 370 nM; in assay [3] it was more than 10000 nM.

For the compound `CC(C)(C)OC(=O)N[C@@H](Cc1c[nH]c2ccccc12)C(=O)N[C@H]1CCCN2C(=O)N(Cc3ccccc3)C(=S)C[C@H]12`, the IC50 in assay [1] is 23 nM; in assay [3] it was more than 10000 nM.

Take `CC(C)(C)OC(=O)N[C@@H](Cc1c[nH]c2ccccc12)C(=O)N[C@@H]1CCCN2CN(Cc3ccccc3)CC[C@@H]12`: the IC50 in assay [2] was more than 1000 nM; in assay [3], more than 10000 nM.

With `CC(C)(C)OC(=O)N[C@@H](Cc1c[nH]c2ccccc12)C(=O)N[C@@H]1CCCN2C(=O)N(Cc3ccccc3)CC[C@@H]12`, the IC50 in assay [2] was more than 1000 nM; in assay [3], more than 10000 nM.

For `CC(C)(C)OC(=O)N[C@@H](Cc1c[nH]c2ccccc12)C(=O)N[C@@H]1CCCN2C(=S)N(Cc3ccccc3)C(=O)C[C@@H]12`, the IC50 in assay [2] was 0.09 nM; in assay [1], 33 nM; in assay [3], more than 10000 nM.

With `CC(C)(C)OC(=O)N[C@@H](Cc1c[nH]c2ccccc12)C(=O)N[C@@H]1CCCN2C(=O)N(Cc3ccccc3)C(=S)C[C@@H]12`, the IC50 was 2.83 nM in assay [2], 4.3 nM in assay [1] and more than 10000 nM in assay [3].

Consider `CC(C)(C)OC(=O)N[C@@H](Cc1c[nH]c2ccccc12)C(=O)N[C@H]1CCCN2C(=S)N(Cc3ccccc3)C(=O)C[C@H]12`, for which the results for the IC50 in assay [2] and in assay [3] were 825 nM and more than 10000 nM, respectively.
